Assay [1] relates to Escherichia coli. Kind of assay: Antimicrobial activity against Escherichia coli JM109 transformant harboring pSTV28 plasmid expressing aac(6')-Iaf (TTG-ATG) mutant gene by microdilution method. The class given is functional. In short, it runs like this:
(§1)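 Broth microdilution MICs followed CLSI protocols. The test strains were E. coli JM109 carrying the vector pSTV28 alone or pSTV28 bearing aac(6′)-Iaf (wild type or TTG→ATG start codon). Each strain was tested in Mueller-Hinton broth containing chloramphenicol (30 μg/ml) plus serial dilutions of individual aminoglycosides. MICs are reported in μg/ml.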

In assay [2] the test system is Pseudomonas aeruginosa. Kind of assay: Antimicrobial activity against Pseudomonas aeruginosa isolate IMCJ798 by microdilution method. The class given is functional. Summed up:
(§2)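 Broth microdilution MIC following CLSI-recommended protocols, tested on multidrug-resistant clinical P. aeruginosa isolates against a panel of individual aminoglycosides. MIC reported in μg/ml.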

For assay [3], the system named is Pseudomonas aeruginosa. Kind of assay: Antimicrobial activity against multidrug resistant Pseudomonas aeruginosa by microdilution method. The class given is functional.
In assay [4] the test system is Pseudomonas aeruginosa. Kind of assay: Antimicrobial activity against Pseudomonas aeruginosa isolate IMCJ799 by microdilution method. The class given is functional. Summed up: as §2
Assay [5] relates to Pseudomonas aeruginosa. Kind of assay: Antimicrobial activity against multidrug resistant Pseudomonas aeruginosa isolate IMCJ2S1 by microdilution method. The class given is functional.
In assay [6] the test system is Escherichia coli. Kind of assay: Antimicrobial activity against Escherichia coli JM109 transformant harboring pSTV28 plasmid expressing aac(6')-Iaf wild type gene by microdilution method. The class given is functional. In short, it runs like this: as §1
The test system of assay [7] is Escherichia coli. Kind of assay: Antimicrobial activity against Escherichia coli JM109 transformant harboring pSTV28 plasmid by microdilution method.
Assay [8] has as its system Pseudomonas aeruginosa. Kind of assay: Antimicrobial activity against rifampin-resistant Pseudomonas aeruginosa ATCC 27853 by microdilution method. The class given is functional.
Assay [9] relates to Pseudomonas aeruginosa. Kind of assay: Antimicrobial activity against multidrug resistant Pseudomonas aeruginosa isolate IMCJ2S1 by microdilution method in presence of beta-lactamase inhibitor Tazobactam. The class given is functional.
Assay [10] concerns Pseudomonas aeruginosa. Kind of assay: Antimicrobial activity against Pseudomonas aeruginosa isolate IMCJ798 by microdilution method in presence of beta-lactamase inhibitor Tazobactam. The class given is functional.
Assay [11] has as its system Pseudomonas aeruginosa. Kind of assay: Antimicrobial activity against rifampin-resistant Pseudomonas aeruginosa ATCC 27853 by microdilution method in presence of beta-lactamase inhibitor Tazobactam. The class given is functional.
In assay [12] the test system is Pseudomonas aeruginosa. Kind of assay: Antimicrobial activity against Pseudomonas aeruginosa isolate IMCJ799 by microdilution method in presence of beta-lactamase inhibitor Tazobactam. The class given is functional.

In brackets after ≈: the same amount, converted by molar mass.

Consider `NCC[C@H](O)C(=O)N[C@@H]1C[C@H](N)[C@@H](O[C@H]2O[C@H](CN)[C@@H](O)[C@H](O)[C@H]2O)[C@H](O)[C@H]1O[C@H]1O[C@H](CO)[C@@H](O)[C@H](N)[C@H]1O` [AMIKACIN], for which the MIC against Escherichia coli [1] is 32 µg/mL (≈ 54.6 µM); with Pseudomonas aeruginosa [2] it was 128 µg/mL (≈ 219 µM); in the assay on Pseudomonas aeruginosa [3], at least 32 µg/mL; with Pseudomonas aeruginosa [4] it was 128 µg/mL (≈ 219 µM); against Pseudomonas aeruginosa [5], 128 µg/mL (≈ 219 µM); against Escherichia coli [6] it was 16 µg/mL (≈ 27.3 µM). The MIC with Escherichia coli [7] is 1 µg/mL (≈ 1.71 µM); with Pseudomonas aeruginosa [8] it was 2 µg/mL (≈ 3.42 µM).

As for `NCC[C@H](O)C(=O)N[C@@H]1C[C@H](N)[C@@H](O[C@H]2O[C@H](CN)CC[C@H]2N)[C@H](O)[C@H]1O[C@H]1O[C@H](CO)[C@@H](O)[C@H](N)[C@H]1O` [ARBEKACIN], the MIC stood at 4 µg/mL (≈ 7.24 µM) in the assay on Escherichia coli [1]; 8 µg/mL (≈ 14.5 µM) against Pseudomonas aeruginosa [2]; 16 µg/mL (≈ 29 µM) in the assay on Pseudomonas aeruginosa [4]; 2 µg/mL (≈ 3.62 µM) in the assay on Pseudomonas aeruginosa [5]; 4 µg/mL (≈ 7.24 µM) with Escherichia coli [6]; 2 µg/mL (≈ 3.62 µM) against Escherichia coli [7]. Besides, the MIC against Pseudomonas aeruginosa [8] is below 0.5 µg/mL.

On to `C[C@H]1[C@H](NC(=O)/C(=N\OC(C)(C)C(=O)O)c2csc(N)n2)C(=O)N1S(=O)(=O)O` [AZTREONAM], for which the minimum inhibitory concentration (MIC) in the assay with Pseudomonas aeruginosa [2] was 64 µg/mL (≈ 147 µM); against Pseudomonas aeruginosa [4], 64 µg/mL (≈ 147 µM); in the assay with Pseudomonas aeruginosa [5], 128 µg/mL (≈ 294 µM); in the assay with Pseudomonas aeruginosa [8], 2 µg/mL (≈ 4.59 µM).

Take `CC(C)(O/N=C(\C(=O)N[C@@H]1C(=O)N2C(C(=O)[O-])=C(C[n+]3ccccc3)CS[C@H]12)c1csc(N)n1)C(=O)O` [CEFTAZIDIME]: the MIC against Pseudomonas aeruginosa [2] was 512 µg/mL (≈ 937 µM); against Pseudomonas aeruginosa [4] it was 512 µg/mL (≈ 937 µM); in the assay on Pseudomonas aeruginosa [5], 512 µg/mL (≈ 937 µM); in the assay on Pseudomonas aeruginosa [8] it was below 1 µg/mL.

As for `NC[C@@H]1CC[C@@H](N)[C@@H](O[C@H]2[C@H](O)[C@@H](O[C@H]3O[C@H](CO)[C@@H](O)[C@H](N)[C@H]3O)[C@H](N)C[C@@H]2N)O1` [DIBEKACIN], the MIC in the assay on Escherichia coli [1] is 32 µg/mL (≈ 70.9 µM); against Pseudomonas aeruginosa [2] it was above 128 µg/mL; in the assay with Pseudomonas aeruginosa [4] it was above 128 µg/mL; against Escherichia coli [6], 16 µg/mL (≈ 35.4 µM); against Escherichia coli [7], 1 µg/mL (≈ 2.21 µM).

Take `NC[C@@H]1O[C@H](O[C@H]2[C@@H](O)[C@H](O[C@@H]3[C@@H](O)[C@H](N)C[C@H](N)[C@H]3O[C@H]3O[C@H](CN)[C@@H](O)[C@H](O)[C@H]3N)O[C@@H]2CO)[C@H](N)[C@@H](O)[C@@H]1O` [FRAMYCETIN]: the MIC with Escherichia coli [1] amounted to 4 µg/mL (≈ 6.51 µM); against Pseudomonas aeruginosa [2] it was 8 µg/mL (≈ 13 µM); in the assay on Pseudomonas aeruginosa [4] it was 8 µg/mL (≈ 13 µM); with Escherichia coli [6], 4 µg/mL (≈ 6.51 µM); in the assay on Escherichia coli [7], 2 µg/mL (≈ 3.25 µM).

As to `C[C@@H](O)[C@H]1C(=O)N2C(C(=O)O)=C(SCCNC=N)C[C@H]12` [IMIPENEM ANHYDROUS], the MIC against Pseudomonas aeruginosa [2] is 128 µg/mL (≈ 428 µM); against Pseudomonas aeruginosa [4], 128 µg/mL (≈ 428 µM); in the assay with Pseudomonas aeruginosa [5] it was 128 µg/mL (≈ 428 µM); against Pseudomonas aeruginosa [8], 4 µg/mL (≈ 13.4 µM).

Take `CN[C@@H]1[C@@H](O)C(O[C@@H]2[C@@H](O)[C@H](OC3O[C@H](CN)[C@@H](O)[C@H](O)[C@H]3O)[C@@H](N)C[C@H]2NC(=O)[C@@H](O)CN)OC[C@]1(C)O` (some centres undefined) [ISOPAMICIN]: the MIC against Escherichia coli [1] is 16 µg/mL (≈ 28.1 µM); with Pseudomonas aeruginosa [2], above 128 µg/mL; with Pseudomonas aeruginosa [4], above 128 µg/mL; against Escherichia coli [6], 4 µg/mL (≈ 7.02 µM); against Escherichia coli [7], 1 µg/mL (≈ 1.76 µM).

With `NC[C@H]1O[C@H](O[C@H]2[C@H](O)[C@@H](O[C@H]3O[C@H](CO)[C@@H](O)[C@H](N)[C@H]3O)[C@H](N)C[C@@H]2N)[C@H](O)[C@@H](O)[C@@H]1O` [KANAMYCIN], the MIC in the assay on Escherichia coli [1] was 128 µg/mL (≈ 264 µM); in the assay with Pseudomonas aeruginosa [2], above 128 µg/mL; against Pseudomonas aeruginosa [4] it was above 128 µg/mL; against Escherichia coli [6] it was 64 µg/mL (≈ 132 µM); against Escherichia coli [7], 2 µg/mL (≈ 4.13 µM).

For `C[C@@H](O)[C@H]1C(=O)N2C(C(=O)O)=C(S[C@@H]3CN[C@H](C(=O)N(C)C)C3)[C@H](C)[C@H]12` [MEROPENEM], the MIC with Pseudomonas aeruginosa [2] is above 512 µg/mL; in the assay with Pseudomonas aeruginosa [3], at least 16 µg/mL; in the assay with Pseudomonas aeruginosa [4] it was above 512 µg/mL; with Pseudomonas aeruginosa [5] it was 512 µg/mL (≈ 1340 µM); against Pseudomonas aeruginosa [8] it was 1 µg/mL (≈ 2.61 µM).

With `CCN[C@@H]1C[C@H](N)[C@@H](O[C@H]2OC(CN)=CC[C@H]2N)[C@H](O)[C@H]1O[C@H]1OC[C@](C)(O)[C@H](NC)[C@H]1O` [NETILMICIN], the minimal inhibitory concentration (MIC) with Escherichia coli [1] is 8 µg/mL (≈ 16.8 µM); against Pseudomonas aeruginosa [2], above 128 µg/mL; against Pseudomonas aeruginosa [4] it was above 128 µg/mL; with Escherichia coli [6] it was 8 µg/mL (≈ 16.8 µM); with Escherichia coli [7] it was 0.5 µg/mL (≈ 1.05 µM).

For `CC1COc2c(N3CCN(C)CC3)c(F)cc3c(=O)c(C(=O)O)cn1c23` (centres undefined) [OFLOXACIN], the minimum inhibitory concentration (MIC) was above 128 µg/mL against Pseudomonas aeruginosa [2], at least 4 µg/mL with Pseudomonas aeruginosa [3], above 128 µg/mL against Pseudomonas aeruginosa [4] and below 0.5 µg/mL against Pseudomonas aeruginosa [8].

Regarding `CCN1CCN(C(=O)N[C@@H](C(=O)N[C@@H]2C(=O)N3[C@@H]2SC(C)(C)[C@@H]3C(=O)O)c2ccccc2)C(=O)C1=O` [PIPERACILLIN], the MIC in the assay with Pseudomonas aeruginosa [2] is 256 µg/mL (≈ 495 µM); in the assay with Pseudomonas aeruginosa [4] it was 256 µg/mL (≈ 495 µM); in the assay on Pseudomonas aeruginosa [5], 256 µg/mL (≈ 495 µM); with Pseudomonas aeruginosa [8] it was below 4 µg/mL.

Take `CN[C@@H]1[C@@H](O)[C@@H](O[C@@H]2[C@@H](O)[C@H](O[C@H]3OC(CN)=CC[C@H]3N)[C@@H](N)C[C@H]2N)OC[C@]1(C)O` [SISOMICIN]: the MIC with Escherichia coli [1] stood at 2 µg/mL (≈ 4.47 µM); in the assay with Pseudomonas aeruginosa [2] it was 32 µg/mL (≈ 71.5 µM); in the assay with Pseudomonas aeruginosa [4] it was 32 µg/mL (≈ 71.5 µM); in the assay on Escherichia coli [6], 1 µg/mL (≈ 2.23 µM); with Escherichia coli [7], 0.5 µg/mL (≈ 1.12 µM).

For `C[C@]1(Cn2ccnn2)[C@H](C(=O)O)N2C(=O)C[C@H]2S1(=O)=O` [TAZOBACTAM], the MIC was found to be 256 µg/mL with Pseudomonas aeruginosa [9], 256 µg/mL with Pseudomonas aeruginosa [10], 4 µg/mL in the assay on Pseudomonas aeruginosa [11] and 256 µg/mL in the assay on Pseudomonas aeruginosa [12].

With `NC[C@H]1O[C@H](O[C@H]2[C@H](O)[C@@H](O[C@H]3O[C@H](CO)[C@@H](O)[C@H](N)[C@H]3O)[C@H](N)C[C@@H]2N)[C@H](N)C[C@@H]1O` [TOBRAMYCIN], the MIC with Escherichia coli [1] turned out to be 4 µg/mL (≈ 8.56 µM); in the assay on Pseudomonas aeruginosa [2], 32 µg/mL (≈ 68.4 µM); against Pseudomonas aeruginosa [4], 32 µg/mL (≈ 68.4 µM); with Escherichia coli [6] it was 4 µg/mL (≈ 8.56 µM); with Escherichia coli [7], 0.125 µg/mL (≈ 0.267 µM).

In the case of GENTAMICIN, the MIC against Escherichia coli [1] is 1 µg/mL; against Pseudomonas aeruginosa [2], 4 µg/mL; with Pseudomonas aeruginosa [4] it was 2 µg/mL; against Pseudomonas aeruginosa [5], 16 µg/mL; in the assay on Escherichia coli [6], 1 µg/mL; with Pseudomonas aeruginosa [8], below 1 µg/mL.

POLYMYXIN B: the MIC with Pseudomonas aeruginosa [2] came to 4 µg/mL; in the assay with Pseudomonas aeruginosa [4], 4 µg/mL; against Pseudomonas aeruginosa [5] it was 2 µg/mL; against Pseudomonas aeruginosa [8] it was 2 µg/mL.

The values are drawn from ChEMBL document CHEMBL1649468, “AAC(6')-Iaf, a novel aminoglycoside 6'-N-acetyltransferase from multidrug-resistant Pseudomonas aeruginosa clinical isolates” (2009).
